# Legend:
# human CB1 receptor [1] = biological target: T1, human CB1 receptor (Homo sapiens, UniProt P21554); test: Competitive radioligand; type: binding; settings: for inhibition at 10 µM: read-out: % displacement at 10 μM CB1
# human CB2 receptor [2] = biological target: T2, human CB2 receptor (Homo sapiens, UniProt P34972); test: Competitive radioligand; type: binding; settings: for inhibition at 10 µM: read-out: % displacement at 10 μM CB2
# [3] = (−)-trans vs (+)-trans isomer; cited from earlier work
# human CB1 receptor [4] = biological target: T1, human CB1 receptor; test: [35S]-GTPγS functional assay, CB1; type: biochemical; settings: for functional behavior at CB1: GTPγS
# How it was run: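 Membranes (20 µg) from HEK293 cells stably expressing human CB1, incubated with 0.5 nM [35S]-GTPγS, 30 µM GDP and test compound in 50 mM Tris-HCl, 150 mM NaCl, 9 mM MgCl2, 0.2 mM EGTA, 1.4 mg/mL BSA, pH 7.4. Incubation 2 h, 37 °C, gentle shaking. […] Filtration, scintillation counting. Duplicates; EC50 by nonlinear regression.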
# human CB2 receptor [5] = biological target: T2, human CB2 receptor; test: [35S]-GTPγS functional assay, CB2; type: biochemical; settings: for functional behavior at CB2: GTPγS
# [6] = IC50 CB2 displacement (bound given in text)
# [7] = IC50 ± SEM CB2, competitive radioligand binding, triplicate
# T1 sequence (P21554 whole entry): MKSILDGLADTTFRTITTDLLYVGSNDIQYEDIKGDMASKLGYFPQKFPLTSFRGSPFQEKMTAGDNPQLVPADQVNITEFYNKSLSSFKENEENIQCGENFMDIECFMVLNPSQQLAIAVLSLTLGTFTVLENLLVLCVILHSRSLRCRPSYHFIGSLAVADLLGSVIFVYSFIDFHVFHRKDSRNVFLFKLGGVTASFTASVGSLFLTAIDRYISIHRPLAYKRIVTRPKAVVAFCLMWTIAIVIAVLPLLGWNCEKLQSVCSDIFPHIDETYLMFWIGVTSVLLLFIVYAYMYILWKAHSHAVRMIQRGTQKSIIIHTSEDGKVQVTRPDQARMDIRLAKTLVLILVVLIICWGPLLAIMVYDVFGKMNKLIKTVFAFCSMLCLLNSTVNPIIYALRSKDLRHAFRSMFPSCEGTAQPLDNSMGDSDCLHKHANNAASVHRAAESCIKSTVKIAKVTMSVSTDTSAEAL
# T2 sequence (P34972 whole entry): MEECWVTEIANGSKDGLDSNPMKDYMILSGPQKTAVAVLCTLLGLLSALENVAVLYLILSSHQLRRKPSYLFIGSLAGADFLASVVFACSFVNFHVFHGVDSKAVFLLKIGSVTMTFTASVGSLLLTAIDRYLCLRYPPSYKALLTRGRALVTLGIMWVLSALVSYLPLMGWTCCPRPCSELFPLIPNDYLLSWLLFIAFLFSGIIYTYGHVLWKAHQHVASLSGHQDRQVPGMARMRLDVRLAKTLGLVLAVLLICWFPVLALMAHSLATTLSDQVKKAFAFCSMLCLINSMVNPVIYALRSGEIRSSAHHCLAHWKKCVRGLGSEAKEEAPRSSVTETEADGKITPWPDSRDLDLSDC
smiles,measurement,setting,value
"C[C@H]1CC[C@H]2[C@H](C1)c1c(O)cc(/C=C/c3ccc(C(F)(F)F)cc3)cc1OC2(C)C [11F, (6aS,9S,10aS)-6,6,9-Trimethyl-3-((E)-4-(trifluoromethyl)styryl)-6a,7,8,9,10,10a-hexahydro-6H-benzo[c]chromen-1-ol]",inhibition at 10 µM,human CB1 receptor [1],43.2%
same,inhibition at 10 µM,human CB2 receptor [2],23.9%
CCCCCc1cc(O)c2c(c1)OC(C)(C)[C@@H]1CCC(C)=C[C@@H]21 [dronabinol],potency relative to the (+)-trans-isomer of Δ9-THC,[3],6–100 times
"C[C@H]1CC[C@H]2[C@H](C1)c1c(O)cc(-c3ccoc3)cc1OC2(C)C [11D, (6aS,9S,10aS)-3-(Furan-3-yl)-6,6,9-trimethyl-6a,7,8,9,10,10a-hexahydro-6H-benzo[c]chromen-1-ol]",inhibition at 10 µM,human CB1 receptor [1],34%
same,inhibition at 10 µM,human CB2 receptor [2],44.4%
"CCCCCC/C=C/c1cc(O)c2c(c1)OC(C)(C)[C@H]1CC[C@H](C)C[C@H]21 [11E, (6aS,9S,10aS)-6,6,9-Trimethyl-3-((E)-oct-1-en-1-yl)-6a,7,8,9,10,10a-hexahydro-6H-benzo[c]chromen-1-ol]",IC50,human CB1 receptor [1],684 ± 326 nM
same,Ki,human CB1 receptor [1],342 ± 95.8 nM
same,inhibition at 10 µM,human CB1 receptor [1],66.8%
same,EC50,human CB1 receptor [4],239 ± 68 nM
same,functional behavior at CB1,human CB1 receptor [4],agonist
same,Ki,human CB2 receptor [2],573 ± 106 nM
same,IC50,human CB2 receptor [2]; [6],≤ 3200 nM
same,IC50,human CB2 receptor [2]; [7],1150 ± 212 nM
same,inhibition at 10 µM,human CB2 receptor [2],50.4%
"C[C@H]1CC[C@H]2[C@H](C1)c1c(O)cc(-c3csc4ccccc34)cc1OC2(C)C [11J, (6aS,9S,10aS)-3-(Benzo[b]thiophen-3-yl)-6,6,9-trimethyl-6a,7,8,9,10,10a-hexahydro-6H-benzo[c]chromen-1-ol]",functional behavior at CB2,human CB2 receptor [5],agonists
same,IC50,human CB1 receptor [1],> 2000 nM
same,Ki,human CB1 receptor [1],> 1000 nM
same,inhibition at 10 µM,human CB1 receptor [1],56.4%
same,EC50,human CB1 receptor [4],1470 ± 708 nM
same,functional behavior at CB1,human CB1 receptor [4],agonists
same,Ki,human CB2 receptor [2],40.2 ± 2.91 nM
same,IC50,human CB2 receptor [2]; [6],≤ 3200 nM
same,IC50,human CB2 receptor [2]; [7],80.4 ± 5.82 nM
same,inhibition at 10 µM,human CB2 receptor [2],70.4%
"C[C@H]1CC[C@H]2[C@H](C1)c1c(O)cc(-c3ccc(C#N)cc3)cc1OC2(C)C [11C, 4-((6aS,9S,10aS)-1-Hydroxy-6,6,9-trimethyl-6a,7,8,9,10,10a-hexahydro-6H-benzo[c]chromen-3-yl)benzonitrile]",inhibition at 10 µM,human CB1 receptor [1],-7.02%
same,inhibition at 10 µM,human CB2 receptor [2],22.1%
"C[C@H]1CC[C@H]2[C@H](C1)c1c(O)cc(/C=C/c3ccc(Cl)cc3)cc1OC2(C)C [11G, (6aS,9S,10aS)-3-((E)-4-Chlorostyryl)-6,6,9-trimethyl-6a,7,8,9,10,10a-hexahydro-6H-benzo[c]chromen-1-ol]",inhibition at 10 µM,human CB1 receptor [1],7.54%
same,inhibition at 10 µM,human CB2 receptor [2],8.7%
"C[C@H]1CC[C@H]2[C@H](C1)c1c(O)cc(-c3cc(C(F)(F)F)cc(C(F)(F)F)c3)cc1OC2(C)C [11K, (6aS,9S,10aS)-3-(3,5-Bis(trifluoromethyl)phenyl)-6,6,9-trimethyl-6a,7,8,9,10,10a-hexahydro-6H-benzo[c]chromen-1-ol]",inhibition at 10 µM,human CB1 receptor [1],-26.7%
same,inhibition at 10 µM,human CB2 receptor [2],11.2%
"C[C@H]1CC[C@H]2[C@H](C1)c1c(O)cc(-c3ccc4c(c3)OCO4)cc1OC2(C)C [11B, (6aS,9S,10aS)-3-(Benzo[d][1,3]dioxol-5-yl)-6,6,9-trimethyl-6a,7,8,9,10,10a-hexahydro-6H-benzo[c]chromen-1-ol]",inhibition at 10 µM,human CB1 receptor [1],30.8%
same,Ki,human CB2 receptor [2],117 ± 11.7 nM
same,IC50,human CB2 receptor [2]; [6],≤ 3200 nM
same,inhibition at 10 µM,human CB2 receptor [2],67%
"C[C@H]1CC[C@H]2[C@H](C1)c1c(O)cc(-c3ccccc3)cc1OC2(C)C [11A, (6aS,9S,10aS)-6,6,9-Trimethyl-3-phenyl-6a,7,8,9,10,10a-hexahydro-6H-benzo[c]chromen-1-ol]",inhibition at 10 µM,human CB1 receptor [1],34.3%
same,Ki,human CB2 receptor [2],1570 ± 836 nM
same,IC50,human CB2 receptor [2]; [6],≤ 3200 nM
same,IC50,human CB2 receptor [2]; [7],3150 ± 1670 nM
same,inhibition at 10 µM,human CB2 receptor [2],57.3%
"C[C@H]1CC[C@H]2[C@H](C1)c1c(O)cc(-c3ccc(Oc4ccccc4)cc3)cc1OC2(C)C [11I, (6aS,9S,10aS)-6,6,9-Trimethyl-3-(4-phenoxyphenyl)-6a,7,8,9,10,10a-hexahydro-6H-benzo[c]chromen-1-ol]",inhibition at 10 µM,human CB1 receptor [1],34.4%
same,inhibition at 10 µM,human CB2 receptor [2],16.3%
"C[C@H]1CC[C@H]2[C@H](C1)c1c(O)cc(-c3cccc4c3oc3ccccc34)cc1OC2(C)C [11H, (6aS,9S,10aS)-3-(Dibenzo[b,d]furan-4-yl)-6,6,9-trimethyl-6a,7,8,9,10,10a-hexahydro-6H-benzo[c]chromen-1-ol]",EC50,"human CB2 receptor [5]; EC50 GTPγS CB2, duplicate",5730 ± 3290 nM
same,functional behavior at CB2,human CB2 receptor [5],agonists
same,inhibition at 10 µM,human CB1 receptor [1],29.4%
same,Ki,human CB2 receptor [2],63.7 ± 8.19 nM
same,IC50,human CB2 receptor [2]; [6],≤ 3200 nM
same,IC50,human CB2 receptor [2]; [7],127 ± 16.4 nM
same,inhibition at 10 µM,human CB2 receptor [2],76.2%
